Publication PMC6434473 (Cell Transplantation, 2018)
Entries after “also recorded” stand apart in the source; their conditions may differ.

Key:
CXCR7 [1] = assay: SDF-1α-induced phosphorylation of Akt and Erk in CXCR7-transfected CHO cells; type: cell-based, human; conditions: Western blotting; for effect on SDF-1α-induced Akt phosphorylation: peptides with SDF-1α
Outline: (§1)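 CHO cells were stably transfected with pcDNA3-hCXCR4 or pcDNA3-hCXCR7, selected in G418 (1.2 mg/mL) and single-cell cloned; the CXCR4 line was also FACS-sorted. After SDF-1α exposure, cells were lysed 30 min on ice (Tris/NaCl/EGTA/deoxycholate/Triton/SDS, pH 7.2, plus phosphatase/protease inhibitors). Blots: BCA-matched protein, 8% SDS-PAGE, nitrocellulose, primary antibodies overnight at 4°C, HRP secondary 1 h at room temperature, chemiluminescent detection.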

wild-type CHO cells = assay: SDF-1α-induced phosphorylation of Akt in wild-type CHO cells; type: cell-based, Chinese hamster; conditions: SDF-1α 12.5 nM, Western blotting
Outline: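 Untransfected CHO cells were treated with SDF-1α (12.5 nM), then lysed 30 min on ice in pH 7.2 Tris/NaCl/EGTA/deoxycholate/Triton/SDS buffer with phosphatase/protease inhibitors. Lysates were cleared at 17,000 g, 15 min, 4°C. BCA-matched protein ran on 8% SDS-PAGE onto nitrocellulose, blocked with milk or BSA in TBST. Probing: primary overnight at 4°C, HRP secondary 1 h at room temperature, chemiluminescence.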

CXCR7 [2] = conditions: cited from earlier work
human CXCR4 = assay: SDF-1α-induced phosphorylation of Akt and Erk in CXCR4-transfected CHO cells; type: cell-based; conditions: SDF-1α 12.5 nM
Outline: as §1

CXCR4 = conditions: HEK293 cells that stably expressed CXCR4; cited from earlier work
C3H/HeJ mice = assay: Mobilization of hematopoietic progenitor cells to the blood; type: in vivo, mouse; conditions: subcutaneous, 1 h; for mobilization of BFU-E from the bone marrow to the blood / mobilization of CFU-GEMM from the bone marrow to the blood / mobilization of CFU-GM from the bone marrow to the blood: 7-day culture in MethoCult GF M3434; for mobilization of HPCs from the bone marrow to the peripheral blood: vs vehicle control (P < 0.01), monovalent peptide 37.5 and 150 mg/kg, bivalent peptide 57.5 and 230 mg/kg, mean of at least three independent experiments
Outline: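 C3H/HeJ mice received vehicle or peptide subcutaneously. After 1 h, peripheral blood was drawn into heparin-treated tubes and red cells were lysed with ammonium chloride. Cells were grown in MethoCult GF M3434 for 7 days in humidified 5% CO2. CFU-GM, BFU-E and CFU-GEMM colonies were counted.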

HSCs = conditions: clinical studies; cited from earlier work
[3] = test system: CXCR4-dependent HIV-1 strains; conditions: cited from earlier work
[4] = SDF-1α 12.5 nM, 5, 15, 30, 45, 60 minutes

| Compound | effect on SDF-1α-induced Akt phosphorylation (CXCR7 [1]) | mobilization of BFU-E from the bone marrow to the blood (C3H/HeJ mice) | mobilization of CFU-GEMM from the bone marrow to the blood (C3H/HeJ mice) | mobilization of CFU-GM from the bone marrow to the blood (C3H/HeJ mice) | mobilization of HPCs from the bone marrow to the peripheral blood (C3H/HeJ mice) | anti-HIV entry activity [3] | other results |
| --- | --- | --- | --- | --- | --- | --- | --- |
| SDF-1α: specific ligand of CXCR4 | – | – | – | – | – | – | induction of Akt phosphorylation (CXCR7 [1]; [4]): only Akt phosphorylation was observed consistently from 5 to 60 minutes; also recorded: only weak phosphorylation of Akt; induction of Erk phosphorylation (CXCR7 [1]; [4]): no phosphorylation changes were observed for Erk; induction of Akt phosphorylation (wild-type CHO cells): no changes in Akt phosphorylation; affinity for CXCR7 compared with CXCR4 (CXCR7 [2]): higher; induction of phosphorylation of Akt (human CXCR4; Western blotting): induced the phosphorylation of Akt and Erk significantly; induction of phosphorylation of Erk (human CXCR4; Western blotting): induced the phosphorylation of Akt and Erk significantly |
| LGASWHRPDKCCLGYQKRPLPK [HC4319] | little inhibitory effects; also recorded: little or no effect | strongly induced rapid mobilization | strongly induced rapid mobilization | strongly induced rapid mobilization | strong mobilization of HPCs | – | CXCR4 binding potency compared with the monomeric counterparts DV1 and DV3 (CXCR4): much more potent; inhibitory effect on phosphorylation of Akt compared with DV1 (human CXCR4; 30 μM, bivalent vs monovalent): more potent inhibitory effect; inhibitory effect on phosphorylation of Erk compared with DV1 (human CXCR4; 30 μM, bivalent vs monovalent): more potent inhibitory effect |
| c1cc(CN2CCCNCCNCCCNCC2)ccc1CN1CCCNCCNCCCNCC1 [AMD3100] | – | – | – | – | – | – | mobilization of HSCs to the peripheral blood (HSCs): rapid mobilization of HSCs to the peripheral blood |
| LGASWHRPDKCCLGYQKRPLPQVL LSSWYPTSQLCSKPGVIFLTKRGRQ VCADKSKDWVKKLMQQLPVTAR [vMIP-II] | – | – | – | – | – | – | inhibition of HIV-1 entry ([3]; vMIP-II binding to CXCR4 or CCR5): inhibitory effect on HIV-1 entry |
| LGASWHRPDKCCLGYQKRPLP [DV1] | slight effect; also recorded: little or no effect | strongly induced rapid mobilization | strongly induced rapid mobilization | strongly induced rapid mobilization | strong mobilization of HPCs | anti-HIV entry activity | effect on SDF-1α-induced Akt phosphorylation (CXCR7 [1]; listed as DV-1): little inhibitory effects |
| LGASWHRPDK [DV3] | – | – | – | – | – | anti-HIV entry activity | – |
